Compounds with a hit are over-represented: about 11% of the library has one in this group of screens.
M1 ag – M1 muscarinic receptor agonists, primary screen, CHO-M1 cells, Fluo-4 calcium, agonist mode | B-score at 10 µM | 3% of 64,000 active | Fluo-4 calcium fluorescence; active compounds read high | Muscarinic acetylcholine receptor M1;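 active means fluorescence rise, raw or as B-score row- and column-corrected plate score, outside the 99.7% band of its plate's samples, either direction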
D1 allo mod – D1 CRE-luciferase signal change, two-sided – cell-based, HEK293 D1, dopamine EC30, D1 allosteric modulator project, primary screen. D(1A) dopamine receptor (Homo sapiens), P21728. dopamine EC30 potentiation; actives deviate in either direction. B-score at 10 µM. 5.9% of 58,000 active;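 active means luminescence count or its row- and column-corrected plate score outside the 99.7% band of the plate's sample wells, on either side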
S1P1 ag-PAM – S1P1 agonists and agonism potentiators, primary screen, cell-based, primary and confirmation screens, CRE-bla reporter | 0.57% of 56,000 active | AID 449, 2006 | S1P1 CRE-bla cells, forskolin, beta-lactamase FRET, potentiator mode; S1P1 agonist co-added at EC20, 2 nM; 100% = saturating reference agonist, 0% = basal | activation, % at 9.5 µM;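 active means activation above a cutoff set at the mean activation of all tested compounds plus 3 SD, cut at about 54% in these data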;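 further: forskolin at 4 µM as EC80 and the EC20 agonist is SEW2871; 100% = SEW2871 at its EC100 plus forskolin at EC80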
S1P3 agonist – human S1P3 receptor agonists, primary screen, cell-based, primary and confirmation, NFAT-BLA reporter | 0.1% of 60,000 active | activation, % at 4.5 µM | S1P3 NFAT-BLA reporter cells, agonism, FRET ratio; relative to 1 µM S1P, basal subtracted;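 active means activation above the screen-wide mean plus 3 SD, cut at about 4.5% in these data, passing the limit was not always enough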
Target sequence (Q99500 whole entry, looked up): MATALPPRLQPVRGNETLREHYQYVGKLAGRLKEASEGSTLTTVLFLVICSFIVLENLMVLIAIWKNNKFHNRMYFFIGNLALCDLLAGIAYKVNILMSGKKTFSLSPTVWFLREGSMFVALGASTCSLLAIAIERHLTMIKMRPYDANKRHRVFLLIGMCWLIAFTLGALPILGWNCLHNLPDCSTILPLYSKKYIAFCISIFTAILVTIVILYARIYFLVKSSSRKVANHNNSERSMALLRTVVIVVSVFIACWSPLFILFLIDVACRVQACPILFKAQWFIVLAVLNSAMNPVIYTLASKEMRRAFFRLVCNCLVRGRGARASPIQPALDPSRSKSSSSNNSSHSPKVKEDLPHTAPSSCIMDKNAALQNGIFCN
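Assay system: CHO cells stably expressing human S1P3, Gα16 and NFAT-β-lactamase reporter. Timing: overnight plating, 4 h compound 37 °C, 2 h substrate RT. Signal: β-lactamase FRET emission ratio 460/535 nm. Measure: percent activation versus median 1 µM S1P response, basal-subtracted, per plate. Repeats: primary screen single test, confirmation screen in triplicate.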
M1 antagonist – antagonists of rat M1 muscarinic receptor; CHO-M1 cells, Fluo-4 calcium, ACh EC80 antagonist mode; active compounds read low; Muscarinic acetylcholine receptor M1 (Rattus norvegicus), P08482; AID 628, 2007; 3.4% of 64,000 active; B-score at 10 µM;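 active means calcium fluorescence response, raw or row-and-column corrected B-score, differing from the plate sample mean either way at a set confidence level, mostly lower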
M1 antag confirm – rat M1 muscarinic receptor antagonists, confirmation, CHO cells, Fluo-4 calcium, duplicate; AID 677, 2007; calcium response (max-min fluorescence) at 10 µM; shares compounds with M1 antagonist; ACh EC80 antagonism; active compounds read low; 43% of 1,700 active;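 active means calcium response below the same-plate mean of wells given acetylcholine alone at its 80%-effect dose, minus 3 SD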;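 further: raw fluorescence intensity difference in arbitrary instrument units and not normalized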
mGluR4 antag – human mGluR4 response to M1 antagonist hits, M1 allosteric modulator project, cell-based, antagonist mode, secondary assay 1; fluorescence response (max-min) at 10 µM; 0.9% of 1,700 active; CHO-mGluR4 calcium flux, Fluo-4 fluorescence, glutamate EC80; active compounds read low; shares compounds with M1 antagonist; AID 678, 2007;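 active means fluorescence response below the plate's average for near-maximal glutamate wells, less 3 SD of those wells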;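 further: raw unnormalized fluorescence span taken in the window right after glutamate addition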
* hit, by the source's call; x = no result shown.

SMILES	M1 ag	D1 allo mod	S1P1 ag-PAM	S1P3 agonist	M1 antagonist	M1 antag confirm	mGluR4 antag
CCN(CCCNC(=O)C1CCN(S(=O)(=O)c2cccc3nonc23)CC1)Cc1ccccc1	-0.1	-0.18	x	x	-6.8*	304*	166
CCOC(=O)c1snc(C(=O)NC2CCCCC2)c1N	0.24	0.38	19	-1	-2.7*	641	206
Cc1ccc(S(=O)(=O)N2CCC(C(=O)N3CCC[C@H]3C(=O)NCc3ccco3)CC2)cc1	-0.18	0.77	8	-1	-2.2*	555*	210
COc1ccc(-c2cc(C(F)(F)F)nc(N3CCN(C)CC3)n2)cc1	x	0.072	x	x	x	x	x
CC1CN(c2ccc(Oc3ccccc3)cc2)c2nc3c(c(=O)n(CC(N)=O)c(=O)n3C)n2C1 (centres undefined)	0.19	0.096	-26	0	-0.13	x	x
Cc1ccc(-c2nn(C)c(=O)c3ccccc23)cc1CNC(=O)c1ccco1	1.3	x	x	x	-1.2	x	x
O=C(CSc1nnnn1-c1ccc2c(c1)OCO2)NCc1ccccc1	0.34	-0.46	8	-1	-0.039	x	x
C=CCc1ccc(OCCCCCN2CCOCC2)c(OC)c1	0.7	0.16	12	0	-7*	102*	227
COc1ccc(OC)c2sc(N3CCCCC3)nc12	-0.33	-1.2	18	-1	-4.2*	386*	252
COc1cccc(C(=O)Nc2cccc(NC(C)=O)c2)c1	0.49	0.19	-9	-1	1.2	x	x
NC(=O)c1oc2ccc(Cl)cc2c1NC(=O)CN1CCOCC1	-0.011	0.058	2	-2	1.2	x	x
O=C(CCCSc1nc2ccccc2s1)Nc1nccs1	-0.048	2.1	-2	0	-2.7*	620	243
COc1ccccc1N1CCN(c2nc3ccccc3nc2C(C#N)C(=O)OC(C)C)CC1 (centres undefined)	1.1	-0.76	-12	-1	-1.6	x	x
O=C(Nc1ccccc1C(=O)NCc1ccccc1)c1ccco1	1.3	1.6	x	-1	-0.29	x	x
O=C(Cc1ccc(Cl)cc1)Nc1cccc(-c2nnc(-c3ccco3)o2)c1	-0.31	x	20	0	-0.84	x	x
CCOC(=O)C1=C(C)OC(N)=C(C#N)C1c1cc(OC)c2c(c1)OCO2 (centres undefined)	-0.56	2.8	-21	0	-0.59	x	x
COc1ccccc1C(=O)Nc1c(C)n(C)n(-c2ccccc2)c1=O	0.29	-1.1	-1	0	-0.033	x	x
CCn1c(C(=O)NCCCN2CCc3ccccc3C2)cc2sccc21	0.17	x	0	-1	-3.6*	492*	233
COc1cccc(C(=O)Cn2c(N3CCCCC3)nc3c2c(=O)n(C)c(=O)n3C)c1	0.37	-0.29	6	-1	-0.56	x	x
O=C(Nc1ccc(Cl)c(Cl)c1)N1CCC(N2CCCCC2)CC1	-0.15	-0.21	3	-1	-2.5*	407	208
CCCCOC(=O)Nc1cccc(C(C)=O)c1	0.3	0.34	-6	-1	-4.8*	625	269
Cc1nc(NC2=NCN(C3CCCCC3C)CN2)nc2ccccc12 (centres undefined)	-1.3	-0.2	0	-1	-4.9*	258*	186
O=C(CSc1ncnc2c1nnn2-c1ccc(F)cc1)N1CCN(c2ccccc2)CC1	-0.69	x	x	x	0.71	x	x
COCCSc1ccccc1C(=O)NCc1ccco1	0.52	-0.31	-20	0	1.2	x	x
CN1CCN(C(=O)CN(Cc2ccc(Cl)cc2)S(C)(=O)=O)CC1	0.58	-0.13	28	0	-2.5*	538	211
SMILES	M1 ag	D1 allo mod	S1P1 ag-PAM	S1P3 agonist	M1 antagonist	M1 antag confirm	mGluR4 antag
O=C(Nc1ccc2c(c1)OCO2)C(c1ccccc1)N1CCCCC1 (centres undefined)	-0.63	-0.74	10	-2	-3.4*	501*	205
O=c1c2ccccc2nnn1CSc1nnc(C2COc3ccccc3O2)n1-c1ccccc1 (centres undefined)	1.6	0.19	1	9.0*	-2.4*	562	159*
C=CCn1c(SCC(=O)OC)nc2sc3c(c2c1=O)CCN(C)C3	0.03	x	-1	-2	-5.3*	198*	212
Cc1nc(NCCc2cnc[nH]2)c2oc3ccccc3c2n1	-0.87	2.7	x	x	-1.2	x	x
Cc1csc(NC(=O)CSc2ncnc3c2cnn3-c2ccccc2Cl)n1	3.9	-2.1	48	-1	-2.7*	501	184
CC(C)N1C(=O)CCC1C(=O)NCc1ccccc1Cl (centres undefined)	-0.49	0.45	-29	0	0.2	x	x
Cn1c(CCN2CCN(c3ccccc3)CC2)nc2cc(NC(=O)c3ccco3)ccc21	0.59	-2.5	18	0	-5.5*	125*	203
O=C(NCc1ccco1)C(c1cccs1)N(C(=O)C1COc2ccccc2O1)c1cccc(O)c1 (centres undefined)	2.2	x	9	-1	-1.6	x	x
CCCCCOc1ccc(C2C(C(C)=O)=C(C)Nc3ncnn32)cc1OC (centres undefined)	-0.72	1.9	-26	-1	0.57	x	x
CC(=O)N1CCc2cc(Br)cc(S(=O)(=O)NCCCN3CCCC(C)C3)c21 (centres undefined)	0.32	0.021	7	1	-0.43	x	x
O=C1NCCCc2nc(Oc3ccccc3)sc21	-0.51	0.11	-15	-1	-3.3*	623	228
Cc1noc(/C=C/N(C)C)c1S(=O)(=O)N1CCCC(C(=O)NC2CCCCC2)C1 (centres undefined)	-0.86	0.81	-30	0	-2.3*	477	216
COc1cc(S(=O)(=O)N2CCOCC2)ccc1NC(=O)COC(=O)c1ccccn1	0.36	-0.67	x	x	0.97	x	x
CCOC(=O)c1cc(C)n(CCc2ccccc2)c1C	-0.51	-0.99	x	0	-0.37	x	x
COC(=O)C1=CN(C2CC2)C=C(C(=O)OC)C1c1ccc(C(=O)OC)cc1	-0.58	1.4	-16	1	-5.9*	188*	183
COc1cc(C)c(C(C)C)cc1S(=O)(=O)NCCCn1ccnc1	-0.025	0.32	5	-1	-0.24	x	x
CCc1c(C)sc(NC(=O)c2cc(-c3cc(OC)ccc3OC)on2)c1C#N	0.0081	0.74	-6	0	1.2	x	x
O=C(Nc1ncc(Cc2ccccc2)s1)c1cccs1	0.54	-1.3	3	-1	0.9	x	x
